We go through three compounds from ChEMBL document CHEMBL4043303, “Development of Novel Melanocortin Receptor Agonists Based on the Cyclic Peptide Framework of Sunflower Trypsin Inhibitor-1” (J Med Chem, 2018).

Active and inactive are the calls of the source. No cut-off for these calls is given here.

What is called inhibition is the percentage by which the read-out fell short of the control.

Data set [1] deals with T1, Melanocyte-stimulating hormone receptor (Homo sapiens, UniProt Q01726). The data set is described as follows: Displacement of [125I]-NDP-alpha-MSH from human MC1R LBD expressed in HEK293 cell membranes up to 100 uM incubated for 16 to 23 hrs in dark by scintillation proximity assay. (Displacement assays read how much labelled ligand stays bound in the presence of the test substance.)
T1 sequence (Q01726 whole entry, looked up, the tested form may be a part): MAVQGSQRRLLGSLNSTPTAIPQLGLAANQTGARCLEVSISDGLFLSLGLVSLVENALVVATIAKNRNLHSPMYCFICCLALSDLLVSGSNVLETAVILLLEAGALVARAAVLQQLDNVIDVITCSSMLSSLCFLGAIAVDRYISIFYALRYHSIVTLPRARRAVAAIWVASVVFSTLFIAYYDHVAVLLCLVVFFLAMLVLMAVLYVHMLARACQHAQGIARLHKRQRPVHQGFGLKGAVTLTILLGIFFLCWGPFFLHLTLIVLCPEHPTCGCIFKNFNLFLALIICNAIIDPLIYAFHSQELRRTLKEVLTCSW

The target of data set [2] is T2, Melanocortin receptor 3 (Homo sapiens, UniProt P41968). In words: Agonist activity at human MC3R expressed in low doxycyclin-treated HEK293 cell membranes assessed as increase in cAMP production up to 100 uM after 45 mins by HTRF method. The class given is functional, cell-based. In outline: (§1)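 Stable T-REx-293 clones (Zeocin-selected, human receptor cDNA in pcDNA4/TO), receptor expression induced with 0.1 ng/mL doxycycline for 24 h. 1000 cells/well in HBSS with Ca2+/Mg2+, 20 mM HEPES pH 7.4, 0.1% BSA. Stimulation for 45 min at 37 °C with 1 mM IBMX. cAMP read by LANCE HTRF (665/615 nm).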
T2 sequence (P41968 whole entry): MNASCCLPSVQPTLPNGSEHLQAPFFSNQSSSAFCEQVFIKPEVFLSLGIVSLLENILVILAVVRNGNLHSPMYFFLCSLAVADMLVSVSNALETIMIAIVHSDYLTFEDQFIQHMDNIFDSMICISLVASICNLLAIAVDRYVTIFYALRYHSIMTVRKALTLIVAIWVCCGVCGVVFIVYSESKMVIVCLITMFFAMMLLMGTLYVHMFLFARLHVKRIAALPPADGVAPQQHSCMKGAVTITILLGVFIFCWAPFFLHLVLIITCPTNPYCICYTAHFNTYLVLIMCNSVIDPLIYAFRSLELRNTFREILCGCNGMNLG
Background: Changes in cAMP serve as a functional read-out for many G protein-coupled receptors.

Data set [3] deals with T1, Melanocyte-stimulating hormone receptor. The data set is described as follows: Agonist activity at human MC1R expressed in low doxycyclin-treated HEK293 cell membranes assessed as increase in cAMP production up to 100 uM after 45 mins by HTRF method. Type of data set: functional, cell-based. The procedure, abridged: as §1
For data set [4], the target named is T3, Melanocortin receptor 4 (Homo sapiens, UniProt P32245). In words: Displacement of [125I]-NDP-alpha-MSH from human MC4R LBD expressed in HEK293 cell membranes up to 100 uM incubated for 16 to 23 hrs in dark by scintillation proximity assay.
T3 sequence (P32245 whole entry, the tested form may be a part): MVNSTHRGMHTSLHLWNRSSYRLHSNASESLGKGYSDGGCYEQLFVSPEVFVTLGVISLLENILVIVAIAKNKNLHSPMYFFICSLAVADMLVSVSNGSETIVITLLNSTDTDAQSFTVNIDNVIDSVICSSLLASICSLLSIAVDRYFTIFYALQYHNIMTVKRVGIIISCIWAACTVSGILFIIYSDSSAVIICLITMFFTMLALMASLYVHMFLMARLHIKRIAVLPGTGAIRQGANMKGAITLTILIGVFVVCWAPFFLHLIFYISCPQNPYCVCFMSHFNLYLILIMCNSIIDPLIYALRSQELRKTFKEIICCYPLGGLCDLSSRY
Data set [5] has as its target T2, Melanocortin receptor 3. The data set is described as follows: Displacement of [125I]-NDP-alpha-MSH from human MC3R LBD expressed in HEK293 cell membranes up to 100 uM incubated for 16 to 23 hrs in dark by scintillation proximity assay.
For data set [6], the target named is T3, Melanocortin receptor 4. In words: Agonist activity at human MC4R expressed in high doxycyclin-treated HEK293 cell membranes assessed as increase in cAMP production up to 100 uM after 15 mins by HTRF method. The class given is functional, cell-based. The procedure, abridged: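 Stable T-REx-293 clone expressing human MC4R, induced with 10 ng/mL doxycycline for 24 h. 1000 cells/well in HBSS/20 mM HEPES pH 7.4/0.1% BSA. Stimulation for 15 min at 37 °C with 1 mM IBMX. LANCE HTRF cAMP read-out.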

Data set [7] can be described thus: Solubility of the compound in water at 1 mM. The conditions noted are these: buffer, 1000 µM. The class given is physicochemical.
Data set [8] deals with T3, Melanocortin receptor 4. The data set is described as follows: Agonist activity at human MC4R expressed in low doxycyclin-treated HEK293 cell membranes assessed as increase in cAMP production up to 100 uM after 45 mins by HTRF method. Type of data set: functional, cell-based. In outline: as §1
For data set [9], the target named is T4, Melanocortin receptor 5 (Homo sapiens, UniProt P33032). The data set is described as follows: Displacement of [125I]-NDP-alpha-MSH from human MC5R LBD expressed in HEK293 cell membranes up to 100 uM incubated for 16 to 23 hrs in dark by scintillation proximity assay.
T4 sequence (P33032 whole entry, the tested form may be a part): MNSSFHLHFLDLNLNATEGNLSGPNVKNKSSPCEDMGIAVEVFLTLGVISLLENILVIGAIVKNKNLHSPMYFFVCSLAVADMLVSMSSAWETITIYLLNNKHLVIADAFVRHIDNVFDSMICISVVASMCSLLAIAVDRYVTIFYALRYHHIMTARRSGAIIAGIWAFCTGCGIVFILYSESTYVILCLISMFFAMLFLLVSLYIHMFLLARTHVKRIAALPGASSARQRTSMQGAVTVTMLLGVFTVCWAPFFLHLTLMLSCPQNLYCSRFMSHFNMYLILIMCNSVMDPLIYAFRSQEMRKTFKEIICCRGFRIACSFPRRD
For data set [10], the target named is T4, Melanocortin receptor 5. In words: Displacement of [125I]-NDP-alpha-MSH from human MC5R LBD expressed in HEK293 cell membranes incubated for 16 to 23 hrs in dark by scintillation proximity assay. To be noted: concentration not given here. Set-up: concentration or dose not given beside the values.
Data set [11] has as its target T1, Melanocyte-stimulating hormone receptor. The data set is described as follows: Agonist activity at human MC1R expressed in low doxycyclin-treated HEK293 cell membranes assessed as increase in cAMP production after 45 mins by HTRF method. The class given is functional, cell-based.
Data set [12] has the same target. In words: Displacement of [125I]-NDP-alpha-MSH from human MC1R LBD expressed in HEK293 cell membranes incubated for 16 to 23 hrs in dark by scintillation proximity assay. To be noted: concentration not given here. More on the design: concentration or dose not given beside the values.
The target of data set [13] is T3, Melanocortin receptor 4. In words: Agonist activity at human MC4R expressed in high doxycyclin-treated HEK293 cell membranes assessed as increase in cAMP production after 15 mins by HTRF method. Type of data set: functional, cell-based. The procedure, abridged: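 T-REx-293 cells stably expressing doxycycline-inducible human MC1R, MC3R or MC4R; expression induced 24 h with 0.1 ng/mL (low) or 10 ng/mL (high, MC4R only) doxycycline. 1000 cells/well in HBSS, 20 mM HEPES pH 7.4, 0.1% BSA, 1 mM IBMX; stimulated at 37 °C. Time-resolved FRET cAMP read-out normalized to NDP-α-MSH maximum.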

The target in data set [14] is T3, Melanocortin receptor 4. In words: Displacement of [125I]-NDP-alpha-MSH from human MC4R LBD expressed in HEK293 cell membranes incubated for 16 to 23 hrs in dark by scintillation proximity assay. Set-up: concentration or dose not given beside the values. To be noted: concentration not given here.
The target in data set [15] is T1, Melanocyte-stimulating hormone receptor. The data set is described as follows: Displacement of [125I]-NDP-alpha-MSH from human MC1R LBD expressed in HEK293 cell membranes up to 1 uM incubated for 16 to 23 hrs in dark by scintillation proximity assay.
In data set [16] the target is T2, Melanocortin receptor 3. The data set is described as follows: Displacement of [125I]-NDP-alpha-MSH from human MC3R LBD expressed in HEK293 cell membranes incubated for 16 to 23 hrs in dark by scintillation proximity assay. Set-up: concentration or dose not given beside the values. To be noted: concentration not given here.

On to `CC[C@H](C)[C@@H]1NC(=O)[C@@H]2CCCN2C(=O)[C@@H]2CCCN2C(=O)[C@H]([C@@H](C)CC)NC(=O)[C@H](CO)NC(=O)[C@H](CCCCN)NC(=O)[C@H]([C@@H](C)O)NC(=O)[C@@H]2CSSC[C@H](NC1=O)C(=O)N[C@@H](Cc1ccccc1)C(=O)N1CCC[C@H]1C(=O)N[C@@H](CC(=O)O)C(=O)NCC(=O)N[C@@H](CCCNC(=N)N)C(=O)N2`, for which the inhibition entry (in data set [1]; on Melanocortin receptor 4 [4]; at Melanocortin receptor 3 [5]; on Melanocortin receptor 5 [9]) was “inactive” throughout. The outcome (at Melanocortin receptor 3 [2]; in [3]; on Melanocortin receptor 4 [6]; at Melanocortin receptor 4 [8]) was inactive. Further, the solubility result in [7] is on record as “Soluble”.

Consider `CC[C@H](C)[C@@H]1NC(=O)[C@@H]2CCCN2C(=O)[C@H](Cc2c[nH]c3ccccc23)N(C)C(=O)[C@H](CCCNC(=N)N)N(C)C(=O)[C@@H](Cc2ccccc2)NC(=O)[C@H](Cc2cnc[nH]2)N(C)C(=O)[C@H]([C@@H](C)O)NC(=O)[C@@H]2CSSC[C@H](NC1=O)C(=O)N[C@@H](Cc1ccccc1)C(=O)N1CCC[C@H]1C(=O)N[C@@H](CC(=O)O)C(=O)NCC(=O)N[C@@H](CCCNC(=N)N)C(=O)N2`, for which the result at Melanocortin receptor 3 [2] and at Melanocortin receptor 4 [8] was inactive. In addition, the inhibition (on Melanocortin receptor 5 [10]; in data set [12]; on Melanocortin receptor 4 [14]) was 100% throughout. The Activity (in [11]; on Melanocortin receptor 4 [13]) was 100% in each case. For the same compound, on Melanocortin receptor 3 [5], the inhibition result is “inactive”. Moreover, the solubility entry in data set [7] is given as “Soluble”.

As to `CC[C@H](C)[C@@H]1NC(=O)[C@@H]2CCCN2C(=O)[C@H](Cc2c[nH]c3ccccc23)NC(=O)[C@H](CCCNC(=N)N)NC(=O)[C@H](Cc2ccccc2)NC(=O)[C@H](Cc2cnc[nH]2)NC(=O)[C@H]([C@@H](C)O)NC(=O)[C@@H]2CSSC[C@H](NC1=O)C(=O)N[C@@H](Cc1ccccc1)C(=O)N1CCC[C@H]1C(=O)N[C@@H](CC(=O)O)C(=O)NCC(=O)N[C@@H](CCCNC(=N)N)C(=O)N2`, the outcome at Melanocortin receptor 3 [2] and on Melanocortin receptor 4 [8] was inactive. In addition, the inhibition on Melanocortin receptor 5 [10] and on Melanocortin receptor 3 [16] was 100% in each case. In addition, the Activity (in data set [11]; on Melanocortin receptor 4 [13]) was 100% throughout. In addition, the inhibition result (at Melanocortin receptor 4 [4]; in data set [15]) was “inactive” each time. Also, the solubility result in [7] is reported as “Soluble”.
